# Laboratory results reported in ChEMBL document CHEMBL1806428, “Design and synthesis of spiro derivatives of parthenin as novel anti-cancer agents” (Eur J Med Chem, 2011).
# Calls of active or inactive are those of the source. No cut-off for these calls is given here.
# Assays:
# PC-3 = assay: Cytotoxicity against human PC3 cells assessed as cell growth after 48 hrs by sulforhodamine B assay; assay type: functional, cell-based; details: Homo sapiens, PC-3, 48 h
# Summary of the method: (§1)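 Log-phase cells seeded at 10^4/well and allowed to attach for 24 h at 37 °C, 5% CO2. Exposed for 48 h to 0.1–100 (1:10 serial dilutions), four replicate wells per condition. Fixed with cold 50% TCA for 1 h at 4 °C, stained with sulforhodamine B, dye dissolved in Tris, OD read at 540 nm. Blank-subtracted growth expressed relative to untreated cells (100%); IC50 reported.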
# [1] = Antitumor activity against mouse EAC cells transplanted in Swiss albino mouse assessed as decrease in astic fluid volume at 50 mg/kg, ip administered for 9 days (reference value: 4.57+/-0.39 mL); assay type: functional, Ehrlich; details: route intraperitoneal
# [2] = Antitumor activity against mouse EAC cells transplanted in Swiss albino mouse assessed as decrease in astic fluid volume at 10 mg/kg, ip administered for 9 days (reference value: 4.57+/-0.39 mL); assay type: functional, Ehrlich; details: route intraperitoneal
# Summary of the method: (§2)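 EAC ascites model: mice of the same sex, 20 ± 3 g, injected intraperitoneally with 1 × 10^7 cells from a donor bearing 8–10 day old ascites tumor (day 0). Randomised the next day, 7 per test group and 10 controls. Doses were suspended in 1% gum acacia and given i.p. for nine consecutive days; controls received saline 0.2 mL i.p. On day 12, ascitic fluid volume and tumor cell count were measured, and % inhibition was calculated from cell number versus control.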
# [3] = Antitumor activity against mouse EAC cells transplanted in Swiss albino mouse assessed as tumor growth inhibition at 25 mg/kg, ip administered for 9 days (reference value: 4.57+/-0.39 mL); assay type: functional; details: Ehrlich, 216 h, route intraperitoneal, read-out: GI
# [4] = Antitumor activity against mouse Ehrlich Ascites tumor xenografted in Swiss albino mouse assessed as decrease in tumor weight at 10 mg/kg, ip administered for 9 days (reference value: 1708+/-51.07 mg); assay type: functional; details: route intraperitoneal
# SW-620 [5] = assay: Cytotoxicity against human SW620 cells assessed as cell growth after 48 hrs by sulforhodamine B assay; assay type: functional, cell-based; details: Homo sapiens, SW-620, 48 h; summary of the method: as §1
# DU-145 = assay: Cytotoxicity against human DU145 cells assessed as cell growth after 48 hrs by sulforhodamine B assay; assay type: functional, cell-based; details: Homo sapiens, DU-145, 48 h; summary of the method: as §1
# SW-620 [6] = assay: Cell cycle arrest in human SW620 cells assessed as increase in sub-G1 DNA content at 10 uM after 24 hrs using propidium iodide staining by flow cytometry (reference value: 3.45%); assay type: functional
# [7] = Antitumor activity against mouse EAC cells transplanted in Swiss albino mouse assessed as decrease in astic fluid volume at 25 mg/kg, ip administered for 9 days (reference value: 4.57+/-0.39 mL); assay type: functional, Ehrlich; details: route intraperitoneal
# SW-620 [8] = assay: Induction of apoptosis in human SW620 cells assessed as blockage of G1-phase at 50 uM after 24 hrs using propidium iodide staining by flow cytometry; assay type: functional, cell-based
# Ehrlich [9] = assay: Antitumor activity against mouse EAC cells transplanted in Swiss albino mouse assessed as decrease in tumor cells in ascetic fluid at 50 mg/kg, ip administered for 9 days (reference value: 4.57+/-0.39 mL); assay type: functional, organism-based; parameters: dose 50 mg/kg
# [10] = Antitumor activity against mouse EAC cells transplanted in Swiss albino mouse assessed as tumor growth inhibition at 10 mg/kg, ip administered for 9 days (reference value: 4.57+/-0.39 mL); assay type: functional; details: Ehrlich, 216 h, route intraperitoneal, read-out: GI; summary of the method: as §2
# Ehrlich [11] = assay: Antitumor activity against mouse EAC cells transplanted in Swiss albino mouse assessed as decrease in tumor cells in ascetic fluid at 100 mg/kg, ip administered for 9 days (reference value: 4.57+/-0.39 mL); assay type: functional, organism-based; parameters: dose 100 mg/kg
# [12] = Antitumor activity against mouse Ehrlich Ascites tumor xenografted in Swiss albino mouse assessed as decrease in tumor weight at 25 mg/kg, ip administered for 9 days (reference value: 1708+/-51.07 mg); assay type: functional; details: route intraperitoneal
# [13] = Antitumor activity against mouse EAC cells transplanted in Swiss albino mouse assessed as tumor growth inhibition at 100 mg/kg, ip administered for 9 days (reference value: 4.57+/-0.39 mL); assay type: functional; details: Ehrlich, 216 h, route intraperitoneal, read-out: GI
# [14] = Antitumor activity against mouse Ehrlich Ascites tumor xenografted in Swiss albino mouse assessed as decrease in tumor weight at 50 mg/kg, ip administered for 9 days (reference value: 1708+/-51.07 mg); assay type: functional; details: route intraperitoneal
# [15] = Antitumor activity against mouse Ehrlich Ascites tumor xenografted in Swiss albino mouse assessed as tumor growth inhibition at 100 mg/kg, ip administered for 9 days measured on day 13; assay type: functional; details: route intraperitoneal, read-out: GI
# Ehrlich [16] = assay: Antitumor activity against mouse EAC cells transplanted in Swiss albino mouse assessed as decrease in tumor cells in ascetic fluid at 25 mg/kg, ip administered for 9 days (reference value: 4.57+/-0.39 mL); assay type: functional, organism-based; parameters: dose 25 mg/kg
# [17] = Antitumor activity against mouse Ehrlich Ascites tumor xenografted in Swiss albino mouse assessed as tumor growth inhibition at 25 mg/kg, ip administered for 9 days measured on day 13; assay type: functional; details: route intraperitoneal, read-out: GI
# Mus musculus [18] = assay: Toxicity in Swiss albino mouse model of Ehrlich Ascites tumor assessed as mortality at 200 mg/kg, ip administered for 9 days measured on third day; assay type: organism-based; parameters: dose 200 mg/kg, route intraperitoneal; details: in vivo, 216 h
# [19] = Antitumor activity against mouse Ehrlich Ascites tumor xenografted in Swiss albino mouse assessed as decrease in tumor weight at 100 mg/kg, ip administered for 9 days (reference value: 1708+/-51.07 mg); assay type: functional; details: route intraperitoneal
# SW-620 [20] = assay: Induction of apoptosis in human SW620 cells assessed as DNA fragmentation at 50 uM after 24 hrs by gel electrophoresis; assay type: functional, cell-based
# Summary of the method: (§3)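 SW-620 cells (2 × 10^6 per 60 mm plate) treated for 24 h at 10, 50 or 100. Pellets lysed in 10 mM EDTA, 50 mM Tris pH 8.0, 0.5% SDS and proteinase K 0.5 mg/mL at 50 °C for 1 h. DNA heated briefly to 70 °C and run on 1.5% agarose at 50 V for 2–3 h. Untreated cells served as control; camptothecin as positive control.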
# [21] = Partition coefficient, log P of the compound; assay type: physicochemical; details: octanol/water
# [22] = Antitumor activity against mouse EAC cells transplanted in Swiss albino mouse assessed as tumor growth inhibition at 50 mg/kg, ip administered for 9 days (reference value: 4.57+/-0.39 mL); assay type: functional; details: Ehrlich, 216 h, route intraperitoneal, read-out: GI
# [23] = Antitumor activity against mouse Ehrlich Ascites tumor xenografted in Swiss albino mouse assessed as tumor growth inhibition at 10 mg/kg, ip administered for 9 days measured on day 13; assay type: functional; details: route intraperitoneal, read-out: GI
# SW-620 [24] = assay: Induction of apoptosis in human SW620 cells assessed as DNA fragmentation at 100 uM after 24 hrs by gel electrophoresis; assay type: functional, cell-based; summary of the method: as §3
# Mus musculus [25] = assay: Toxicity in ip dosed Swiss albino mouse transplanted with mouse EAC cells assessed as mortality administered for 9 days; assay type: organism-based, Ehrlich; details: in vivo, 216 h; summary of the method: as §2
# [26] = target: Transcription factor p65 (Homo sapiens) (UniProt Q04206); assay: Inhibition of NF-kappaB p65 subunit transcriptional activity in human SW620 cells at 5 uM by Western blot analysis; assay type: cell-based; details: SW-620
# Chain of Transcription factor p65 (Homo sapiens) (Q04206 whole entry): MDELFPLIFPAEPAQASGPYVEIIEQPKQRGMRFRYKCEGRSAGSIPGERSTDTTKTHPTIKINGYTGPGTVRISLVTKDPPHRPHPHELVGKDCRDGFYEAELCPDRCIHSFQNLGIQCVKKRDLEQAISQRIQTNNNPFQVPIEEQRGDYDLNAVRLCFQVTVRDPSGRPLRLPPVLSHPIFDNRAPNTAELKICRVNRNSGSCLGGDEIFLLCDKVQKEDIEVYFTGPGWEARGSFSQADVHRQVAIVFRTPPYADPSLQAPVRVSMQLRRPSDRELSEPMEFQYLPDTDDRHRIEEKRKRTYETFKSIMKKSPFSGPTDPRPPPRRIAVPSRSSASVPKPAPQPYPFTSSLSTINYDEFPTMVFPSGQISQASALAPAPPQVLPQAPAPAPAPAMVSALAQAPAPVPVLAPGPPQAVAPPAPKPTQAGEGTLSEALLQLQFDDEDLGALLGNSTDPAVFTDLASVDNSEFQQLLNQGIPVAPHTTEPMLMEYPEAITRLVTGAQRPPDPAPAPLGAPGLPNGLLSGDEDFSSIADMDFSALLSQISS
# Summary of the method: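 SW-620 cells (5 × 10^6) exposed to 5 for the indicated times. Washed in ice-cold PBS, lysed in Hepes pH 7.9 buffer with KCl, EDTA, EGTA, DTT, PMSF, NaF, vanadate and protease inhibitors, then NP-40 0.5%. Cytosol taken after 8000 × g. Nuclear fraction extracted with 20% glycerol and 0.4 M KCl on ice for 30 min, spun at 13,000 × g. NF-κB assessed by western blot.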
# Ehrlich [27] = assay: Antitumor activity against mouse EAC cells transplanted in Swiss albino mouse assessed as decrease in tumor cells in ascetic fluid at 10 mg/kg, ip administered for 9 days (reference value: 4.57+/-0.39 mL); assay type: functional, organism-based; parameters: dose 10 mg/kg; summary of the method: as §2
# [28] = Antitumor activity against mouse Ehrlich Ascites tumor xenografted in Swiss albino mouse assessed as tumor growth inhibition at 50 mg/kg, ip administered for 9 days measured on day 13; assay type: functional; details: route intraperitoneal, read-out: GI
# Ehrlich [29] = assay: Antitumor activity against mouse EAC cells transplanted in ip dosed Swiss albino mouse assessed as tumor growth inhibition administered for 9 days; assay type: functional, organism-based; summary of the method: as §2
# SW-620 [30] = assay: Cell cycle arrest in human SW620 cells assessed as increase in sub-G1 DNA content at 1 uM after 24 hrs using propidium iodide staining by flow cytometry (reference value: 3.45%); assay type: functional
# [31] = Antitumor activity against mouse EAC cells transplanted in Swiss albino mouse assessed as decrease in astic fluid volume at 100 mg/kg, ip administered for 9 days (reference value: 4.57+/-0.39 mL); assay type: functional, Ehrlich; details: route intraperitoneal
# SW-620 [32] = assay: Cell cycle arrest in human SW620 cells assessed as increase in sub-G1 DNA content at 50 uM after 24 hrs using propidium iodide staining by flow cytometry (reference value: 3.45%); assay type: functional
# SW-620 [33] = assay: Cell cycle arrest in human SW620 cells assessed as increase in sub-G1 DNA content at 5 uM after 24 hrs using propidium iodide staining by flow cytometry (reference value: 3.45%); assay type: functional
# Mus musculus [34] = assay: Antitumor activity against mouse Ehrlich Ascites tumor xenografted in ip dosed Swiss albino mouse assessed as tumor growth administered for 9 days; assay type: functional, organism-based
# Mus musculus [35] = assay: Toxicity in Swiss albino mouse transplanted with EAC cells assessed as mortality at 200 mg/kg, ip administered for 9 days measured on day 3rd; assay type: organism-based, Ehrlich; parameters: dose 200 mg/kg, route intraperitoneal; details: in vivo, 216 h; summary of the method: as §2
smiles,measurement,setting,value
C[C@H]1CC[C@@H]2[C@@H](OC(=O)[C@]23CC(c2c4ccccc4cc4ccccc24)=NO3)[C@]2(C)C(=O)C=C[C@@]12O,IC50,PC-3,4.9 µM
same,Activity,[1],2.85 mL
same,Activity,[2],4.07 mL
same,inhibition in vivo at 25 mg/kg,[3],19.2%
same,Activity,[4],1547.14 mg
same,IC50,SW-620 [5],4.3 µM
same,IC50,DU-145,4.6 µM
same,Activity,SW-620 [6],33.2%
same,Activity,[7],3.62 mL
same,Activity,SW-620 [8],Active
same,Activity,Ehrlich [9],Active
same,inhibition in vivo at 10 mg/kg,[10],7.74%
same,Activity,Ehrlich [11],Active
same,Activity,[12],1445.71 mg
same,inhibition in vivo at 100 mg/kg,[13],60.5%
same,Activity,[14],1332.14 mg
same,inhibition in vivo at 100 mg/kg,[15],35.1%
same,Activity,Ehrlich [16],Active
same,inhibition in vivo at 25 mg/kg,[17],15.4%
same,Activity,Mus musculus [18],Toxic
same,Activity,[19],1108.57 mg
same,Activity,SW-620 [20],Active
same,logP,[21],3.71
same,inhibition in vivo at 50 mg/kg,[22],27.2%
same,inhibition in vivo at 10 mg/kg,[23],9.44%
same,Activity,SW-620 [24],Active
same,Activity,Mus musculus [25],Toxic
same,inhibition,[26],Active
same,Activity,Ehrlich [27],Active
same,inhibition in vivo at 50 mg/kg,[28],22%
same,growth inhibition (GI),Ehrlich [29],Dose-dependent effect
same,Activity,SW-620 [30],6.58%
same,Activity,[31],2.07 mL
same,Activity,SW-620 [32],55%
same,Activity,SW-620 [33],33.09%
same,growth inhibition (GI),Mus musculus [34],Dose-dependent effect
same,Activity,Mus musculus [35],Toxic
